Measurements taken from ChEMBL document CHEMBL4376891, “Benzenesulfonamide Derivatives as Calcium/Calmodulin-Dependent Protein Kinase Inhibitors and Antiviral Agents against Dengue and Zika Virus Infections” (J Med Chem, 2020).
Calls of active or inactive are those of the source. The rule behind the calls is not given here.

How the values were obtained:
dengue virus type 2 [1] = assay: Antiviral activity against Dengue virus 2 infected in human BE(2)-C cells assessed as NS3 protein expression at 0.39 uM incubated for 48 hrs by Western blot analysis (reference value: 100%); format: functional
Outline: (§1)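 BE(2)C neuroblastoma cells in RPMI 1640 with 10% FBS were infected with DENV-2 PL046 at MOI 0.1 for 48 h, without or with compound at increasing concentrations. NS3 was immunoblotted with actin as loading control. The NS3:actin densitometry ratio was expressed as % of the DMSO control. Mean ± SD of 3 independent experiments.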

dengue virus type 2 [2] = assay: Antiviral activity against Dengue virus 2 infected in human BE(2)-C cells assessed as NS3 protein expression at 0.78 uM incubated for 48 hrs by Western blot analysis (reference value: 100%); format: functional; outline: as §1
Zika virus [3] = assay: Antiviral activity against Zika virus infected in human BE(2)-C cells assessed as suppression of viral-induced CaMKIIalpha activation at 3.125 uM incubated for 4 hrs by confocal microscopy; format: functional, organism-based
Zika virus [4] = assay: Antiviral activity against Zika virus infected in human BE(2)-C cells assessed as NS3 protein expression at 0.39 uM incubated for 48 hrs by Western blot analysis (reference value: 100%); format: functional
Outline: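 BE(2)C cells were infected with ZIKV PRVABC59 at MOI 0.1 for 48 h, with or without compound at increasing concentrations. Viral protein was immunoblotted with actin as loading control. The band-density ratio was given as % of the solvent control. Mean ± SD, 3 independent experiments.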

dengue virus type 2 [5] = assay: Antiviral activity against Dengue virus 2 infected in human BE(2)-C cells transfected with shLacZ assessed as NS3 protein expression at 6.25 uM incubated for 48 hrs by Western blot analysis (reference value: 100%); format: functional
dengue virus type 2 [6] = settings: 3.125 to 6.25 uM
dengue virus type 2 [7] = assay: Antiviral activity against DENV-2 NGC-N infected in Stat1-/- mouse assessed as improvement in mouse survival by measuring median survival time at 4 to 8 mg/kg, po dosed 8 hrs after infection and ending at day 6 after infection (8 hrs delay) (reference value: 8 days); format: functional
Zika virus [8] = assay: Antiviral activity against Zika virus infected in human BE(2)-C cells assessed as reduction in NS3 protein expression at 3.125 to 6.25 uM treated during 3 to 24 hrs post infection by Western blot analysis; format: functional, organism-based
Outline: (§2)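 Time-of-addition design: BE(2)C cells were infected with DENV-2 or ZIKV at MOI 1. Compound at 3.125 or 6.25 μM was present either during adsorption (0–3 hpi) or afterward (3–24 hpi). Viral protein was immunoblotted against actin, with the ratio as % of the solvent control.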

dengue virus type 2 [9] = assay: Antiviral activity against Dengue virus 2 infected in human BE(2)-C cells assessed as NS3 protein expression at 12.5 uM incubated for 48 hrs by Western blot analysis (reference value: 100%); format: functional; outline: as §1
Zika virus [10] = settings: 3.125 to 6.25 uM
dengue virus type 2 [11] = assay: Antiviral activity against Dengue virus 2 infected in human BE(2)-C cells assessed as NS3 protein expression at 6.25 uM incubated for 48 hrs by Western blot analysis (reference value: 100%); format: functional; outline: as §1
Zika virus [12] = assay: Antiviral activity against Zika virus infected in Stat1-/- mouse assessed as reduction in viral load at 4 to 8mg/kg/day, po dosed immediately following viral infection followed by daily dosing for 3 days; format: functional, organism-based
Outline: (§3)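 Stat1-/- mice infected with DENV-2 NGC-N (1x10⁵ PFU iv) or ZIKV PRVABC59 (5x10⁴ PFU sc, footpad), with oral dosing or PBS starting immediately. Serum was taken from the submandibular vein on day 3 post-infection. Viremia was measured by plaque assay and reported as individual values and mean; n = 5.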

dengue virus type 2 [13] = assay: Antiviral activity against Dengue virus 2 infected in human BE(2)-C cells assessed as NS3 protein expression incubated for 48 hrs by Western blot analysis; format: functional, organism-based; outline: as §1
Zika virus [14] = assay: Antiviral activity against Zika virus infected in human BE(2)-C cells assessed as NS3 protein expression at 6.25 uM treated during 3 to 24 hrs post infection by Western blot analysis (reference value: 100%); format: functional; outline: as §2
dengue virus type 2 [15] = assay: Antiviral activity against Dengue virus 2 infected in human BE(2)-C cells assessed as NS3 protein expression at 3.125 uM treated during 0 to 3 hrs post infection by Western blot analysis (reference value: 100%); format: functional; outline: as §2
dengue virus type 2 [16] = assay: Antiviral activity against Dengue virus 2 infected in human BE(2)-C cells assessed as reduction in viral entry at 3.125 to 6.25 uM incubated for 90 mins by plaque-forming assay; format: functional, organism-based
Outline: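 Virus entry: BE(2)C cells were incubated with DENV-2 or ZIKV for 90 min at 4 °C and washed cold. Cells were then treated with 3.125 or 6.25 μM compound at 37 °C for 1 h. Non-internalized virus was inactivated with 0.1 M glycine, pH 3, for 5 min. Cells were lysed by needle passage, and internalized virus was titrated by plaque assay. Mean ± SD, n = 3.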

BE(2)-C = assay: Cytotoxicity against human BE(2)-C cells assessed as reduction in cell proliferation up to 12.5 uM incubated overnight by XTT assay relative to control; format: cell-based
Outline: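 BE(2)C cells (RPMI 1640, 10% FBS) exposed overnight to compound at concentrations up to 12.5 μM; XTT (proliferation) or LDH release (cytotoxicity) read by absorbance at 490 nm. Values normalized to solvent control (%), mean ± SD of 3 independent experiments.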

dengue virus type 2 [17] = assay: Antiviral activity against Dengue virus 2 infected in human BE(2)-C cells assessed as NS3 protein expression at 6.25 uM treated during 3 to 24 hrs post infection by Western blot analysis (reference value: 100%); format: functional; outline: as §2
dengue virus type 2 [18] = assay: Antiviral activity against Dengue virus 2 infected in human BE(2)-C cells assessed as NS3 protein expression at 3.125 uM incubated for 48 hrs by Western blot analysis (reference value: 100%); format: functional; outline: as §1
Zika virus [19] = assay: Antiviral activity against Zika virus infected in human BE(2)-C cells transfected with shCaMKIIalpha assessed as NS3 protein expression at 3.125 uM incubated for 48 hrs by Western blot analysis (reference value: 100%); format: functional
Zika virus [20] = assay: Antiviral activity against Zika virus infected in human BE(2)-C cells assessed as reduction inNS3 protein expression at 3.125 to 6.25 uM treated during 0 to 3 hrs post infection by Western blot analysis; format: functional, organism-based; outline: as §2
dengue virus type 2 [21] = assay: Antiviral activity against DENV-2 NGC-N infected in Stat1-/- mouse assessed as reduction in viral load at 4 to 8mg/kg/day, po dosed immediately following viral infection followed by daily dosing for 3 day; format: functional, organism-based; outline: as §3
dengue virus type 2 [22] = assay: Antiviral activity against DENV-2 NGC-N infected in Stat1-/- mouse assessed as improvement in mouse survival by measuring median survival time at 4 mg/kg, po dosed 8 hrs after infection and ending at day 6 after infection (8 hrs delay) (reference value: 10 days); format: functional

COc1ccc(S(=O)(=O)N(CCCC(=O)C2CCCCCC2)c2ccccc2)cc1
Activity (dengue virus type 2 [1]): 90.8% | Activity (dengue virus type 2 [2]): 85.4% | Activity (Zika virus [3]): Active | Activity (Zika virus [4]): 97.7% | Activity (dengue virus type 2 [5]): 34.6% | inhibition (dengue virus type 2 [6]): inactive | MST (dengue virus type 2 [7]): 10 days | Activity (Zika virus [8]): inactive | Activity (dengue virus type 2 [9]): 5.1% | inhibition (Zika virus [10]): inactive | Activity (dengue virus type 2 [11]): 23.1% | Activity (Zika virus [12]): Active | Activity (dengue virus type 2 [13]): Dose-dependent effect | Activity (Zika virus [14]): 79.5% | Activity (dengue virus type 2 [15]): 72.5% | Activity (dengue virus type 2 [16]): Dose-dependent effect | Activity (BE(2)-C): Non-Toxic | Activity (dengue virus type 2 [17]): 55.3% | Activity (dengue virus type 2 [18]): 54.5% | Activity (Zika virus [19]): 101% | Activity (Zika virus [20]): Dose-dependent effect | Activity (dengue virus type 2 [21]): Active | MST (dengue virus type 2 [22]): 22 days
